Active and inactive are the calls of the source.
Tests used:
[1] = biological target: T1, Tyrosine-protein kinase JAK3 (Homo sapiens, UniProt P52333); assay: Inhibition of JAK3 in endogenous nucleic acid-stimulated human HaCaT cells assessed as reduction in CXCL10 expression at 100 nM measured after 24 hrs by ELISA
T1 sequence (P52333 whole entry): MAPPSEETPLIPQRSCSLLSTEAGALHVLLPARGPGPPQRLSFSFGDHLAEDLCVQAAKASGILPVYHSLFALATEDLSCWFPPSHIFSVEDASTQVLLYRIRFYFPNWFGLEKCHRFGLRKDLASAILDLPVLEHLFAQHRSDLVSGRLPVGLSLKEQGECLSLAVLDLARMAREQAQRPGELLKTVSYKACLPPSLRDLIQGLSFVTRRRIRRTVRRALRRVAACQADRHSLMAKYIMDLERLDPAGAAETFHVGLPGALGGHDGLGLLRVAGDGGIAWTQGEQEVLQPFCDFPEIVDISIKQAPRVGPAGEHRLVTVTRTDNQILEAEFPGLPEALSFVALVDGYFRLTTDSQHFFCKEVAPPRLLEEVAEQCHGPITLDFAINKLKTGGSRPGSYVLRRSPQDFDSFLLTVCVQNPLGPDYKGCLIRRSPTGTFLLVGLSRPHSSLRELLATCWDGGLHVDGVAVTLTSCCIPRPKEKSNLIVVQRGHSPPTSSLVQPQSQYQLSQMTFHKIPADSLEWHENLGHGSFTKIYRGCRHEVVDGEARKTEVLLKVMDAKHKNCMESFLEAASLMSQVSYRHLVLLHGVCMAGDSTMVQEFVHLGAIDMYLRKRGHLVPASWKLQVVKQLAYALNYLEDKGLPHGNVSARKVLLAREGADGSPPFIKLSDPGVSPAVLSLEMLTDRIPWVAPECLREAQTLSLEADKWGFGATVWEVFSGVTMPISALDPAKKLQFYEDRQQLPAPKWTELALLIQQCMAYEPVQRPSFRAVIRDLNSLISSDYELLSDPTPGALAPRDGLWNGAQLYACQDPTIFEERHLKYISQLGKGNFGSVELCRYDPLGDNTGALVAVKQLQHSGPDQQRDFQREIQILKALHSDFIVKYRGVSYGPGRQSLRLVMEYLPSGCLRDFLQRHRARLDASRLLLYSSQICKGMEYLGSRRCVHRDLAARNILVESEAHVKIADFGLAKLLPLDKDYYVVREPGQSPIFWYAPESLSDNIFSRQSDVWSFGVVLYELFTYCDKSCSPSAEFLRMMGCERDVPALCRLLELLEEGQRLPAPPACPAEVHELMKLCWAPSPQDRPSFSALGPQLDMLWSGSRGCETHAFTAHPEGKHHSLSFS

Mus musculus [2] = assay: Improvement in CLE-like skin lesions in 450 mJ/cm2 UV-irradiated lupus-prone TREX1-/- mouse model assessed as reduction in IRF7 gene expression in lesional skin at 1 % administered topically for 7 days relative to control; format: functional, organism-based; conditions: time 7.0 day
Summary of the method: (§1)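 Lesional skin from TREX1–/– mice given the topical JAK1 inhibitor or placebo underwent gene expression analysis for IFN-associated genes. Differential expression was defined as a change greater than twofold with p < 0.05 by Welch's t-test against placebo.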

Mus musculus [3] = assay: Improvement in CLE-like skin lesions in 450 mJ/cm2 UV-irradiated lupus-prone TREX1-/- mouse model assessed as reduction in IFITM3 gene expression in lesional skin at 1 % administered topically for 7 days relative to control; format: functional, organism-based; conditions: time 7.0 day
Summary of the method: as §1

Mus musculus [4] = assay: Improvement in CLE-like skin lesions in 450 mJ/cm2 UV-irradiated lupus-prone TREX1-/- mouse model assessed as reduction in CCL5 gene expression in lesional skin at 1 % administered topically for 7 days relative to control; format: functional, organism-based; conditions: time 7.0 day
Summary of the method: as §1

Mus musculus [5] = assay: Improvement in CLE-like skin lesions in 450 mJ/cm2 UV-irradiated lupus-prone TREX1-/- mouse model assessed as reduction in IRF9 gene expression in lesional skin at 1 % administered topically for 7 days relative to control; format: functional, organism-based; conditions: time 7.0 day
Summary of the method: as §1

Mus musculus [6] = assay: Improvement in CLE-like skin lesions in 450 mJ/cm2 UV-irradiated lupus-prone TREX1-/- mouse model assessed as reduction in scaling at 1 % administered topically for 7 days measured on day 4 and 7 post-dose; format: functional, organism-based; conditions: time 7.0 day
Summary of the method: (§2)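 Topical treatment or placebo was given for 7 days, with n = 4 mice per group. Lesions were photographed daily and mice weighed every 2 days. Erythema, induration, scaling and lesion size were scored with the mouse-adapted revised CLASI (Mouse RCLASI) and reported as mean ± SEM.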

Mus musculus [7] = assay: Improvement in CLE-like skin lesions in 450 mJ/cm2 UV-irradiated lupus-prone TREX1-/- mouse model assessed as reduction in erythema at 1 % administered topically for 7 days measured on day 4 and 7 post-dose; format: functional, organism-based; conditions: time 7.0 day
Summary of the method: as §2

[8] = biological target: Tyrosine-protein kinase JAK1 (Homo sapiens) (UniProt P23458); assay: Inhibition of JAK1 in endogenous nucleic acid-stimulated human HaCaT cells assessed as reduction in CXCL10 expression at 1 uM measured after 24 hrs by ELISA
Target sequence in this assay (P23458 whole entry, looked up): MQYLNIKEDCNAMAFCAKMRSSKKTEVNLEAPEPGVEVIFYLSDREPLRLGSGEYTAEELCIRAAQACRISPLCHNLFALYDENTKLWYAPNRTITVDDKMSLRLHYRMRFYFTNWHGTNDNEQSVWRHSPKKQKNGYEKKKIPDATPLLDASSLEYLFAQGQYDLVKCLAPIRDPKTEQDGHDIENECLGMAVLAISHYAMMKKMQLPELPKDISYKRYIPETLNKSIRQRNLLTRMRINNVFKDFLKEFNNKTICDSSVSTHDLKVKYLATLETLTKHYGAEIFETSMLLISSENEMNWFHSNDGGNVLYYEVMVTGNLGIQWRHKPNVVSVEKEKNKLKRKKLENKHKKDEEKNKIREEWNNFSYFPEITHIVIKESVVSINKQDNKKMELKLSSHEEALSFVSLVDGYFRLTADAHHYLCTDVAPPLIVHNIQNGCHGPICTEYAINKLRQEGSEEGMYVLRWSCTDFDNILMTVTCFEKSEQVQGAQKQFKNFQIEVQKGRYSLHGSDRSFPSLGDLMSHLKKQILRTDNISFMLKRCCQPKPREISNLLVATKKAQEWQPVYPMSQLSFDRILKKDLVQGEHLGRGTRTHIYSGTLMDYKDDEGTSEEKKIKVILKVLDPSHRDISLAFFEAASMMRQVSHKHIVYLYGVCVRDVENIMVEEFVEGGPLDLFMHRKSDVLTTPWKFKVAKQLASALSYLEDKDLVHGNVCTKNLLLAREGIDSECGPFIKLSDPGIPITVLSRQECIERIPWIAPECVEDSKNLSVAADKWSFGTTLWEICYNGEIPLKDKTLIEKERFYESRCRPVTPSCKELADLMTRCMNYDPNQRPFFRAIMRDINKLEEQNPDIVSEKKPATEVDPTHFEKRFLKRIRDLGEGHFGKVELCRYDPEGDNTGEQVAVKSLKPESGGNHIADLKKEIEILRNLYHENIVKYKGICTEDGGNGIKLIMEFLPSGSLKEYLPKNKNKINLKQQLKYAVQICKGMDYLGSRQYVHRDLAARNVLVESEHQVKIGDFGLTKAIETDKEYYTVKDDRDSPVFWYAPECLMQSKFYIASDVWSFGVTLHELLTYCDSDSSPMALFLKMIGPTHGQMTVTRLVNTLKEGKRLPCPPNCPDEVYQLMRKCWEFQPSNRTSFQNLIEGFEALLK

Mus musculus [9] = assay: Improvement in CLE-like skin lesions in 450 mJ/cm2 UV-irradiated lupus-prone TREX1-/- mouse model assessed as reduction in CXCL10 gene expression in lesional skin at 1 % administered topically for 7 days relative to control; format: functional, organism-based; conditions: time 7.0 day
Summary of the method: as §1

[10] = biological target: Tyrosine-protein kinase JAK1 (Homo sapiens) (UniProt P23458); assay: Inhibition of JAK1 in endogenous nucleic acid-stimulated NHEK cells assessed as decrease in TRAIL gene expression at 1 uM relative to control; format: cell-based
Summary of the method: (§3)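 NHEK primary keratinocytes were stimulated with endogenous nucleic acids (eNA) and then treated with inhibitor at 1 μM final, 4 samples per condition. Gene expression was compared with untreated eNA-stimulated cells. Downregulation was defined as greater than twofold with p < 0.05 by Welch's t-test.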
Target sequence in this assay (P23458 whole entry): as the sequence (P23458 whole entry, looked up) above

[11] = biological target: Tyrosine-protein kinase JAK1 (Homo sapiens) (UniProt P23458); assay: Inhibition of JAK1 in endogenous nucleic acid-stimulated NHEK cells assessed as decrease in CXCL10 gene expression at 1 uM relative to control; format: cell-based
Summary of the method: as §3
Target sequence in this assay (P23458 whole entry): as the sequence (P23458 whole entry, looked up) above

Mus musculus [12] = assay: Improvement in CLE-like skin lesions in 450 mJ/cm2 UV-irradiated lupus-prone TREX1-/- mouse model assessed as improvement in infiltrating dermal immune cells at 1 % administered topically for 7 days by H and E staining based histological analysis; format: functional, organism-based; conditions: time 7.0 day
Summary of the method: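 Lesional skin from the topically treated or placebo-treated groups was processed for H&E and anti-CD45 immunohistology and viewed at ×400. Dermal infiltrate was graded as a CD45 inflammation score. Values are mean ± SEM and were compared by Mann-Whitney U test.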

[13] = biological target: Tyrosine-protein kinase JAK1 (Homo sapiens) (UniProt P23458); assay: Inhibition of JAK1 in endogenous nucleic acid-stimulated NHEK cells assessed as decrease in BlyS gene expression at 1 uM relative to control; format: cell-based
Summary of the method: as §3
Target sequence in this assay (P23458 whole entry): as the sequence (P23458 whole entry, looked up) above

[14] = biological target: Tyrosine-protein kinase JAK1 (Homo sapiens) (UniProt P23458); assay: Inhibition of JAK1 in endogenous nucleic acid-stimulated NHEK cells assessed as decrease in AIM2 gene expression at 1 uM relative to control; format: cell-based
Summary of the method: as §3
Target sequence in this assay (P23458 whole entry): as the sequence (P23458 whole entry, looked up) above

Mus musculus [15] = assay: Improvement in CLE-like skin lesions in 450 mJ/cm2 UV-irradiated lupus-prone TREX1-/- mouse model assessed as reduction in IRF1 gene expression in lesional skin at 1 % administered topically for 7 days relative to control; format: functional, organism-based; conditions: time 7.0 day
Summary of the method: as §1

Mus musculus [16] = assay: Improvement in CLE-like skin lesions in 450 mJ/cm2 UV-irradiated lupus-prone TREX1-/- mouse model assessed as reduction in CXCL9 gene expression in lesional skin at 1 % administered topically for 7 days relative to control; format: functional, organism-based; conditions: time 7.0 day
Summary of the method: as §1

Mus musculus [17] = assay: Improvement in CLE-like skin lesions in 450 mJ/cm2 UV-irradiated lupus-prone TREX1-/- mouse model assessed as reduction in IFIT1 gene expression in lesional skin at 1 % administered topically for 7 days relative to control; format: functional, organism-based; conditions: time 7.0 day
Summary of the method: as §1

Mus musculus [18] = assay: Improvement in CLE-like skin lesions in 450 mJ/cm2 UV-irradiated lupus-prone TREX1-/- mouse model assessed as reduction in lession size at 1 % administered topically for 7 days measured on day 4 and 7 post-dose; format: functional, organism-based; conditions: time 7.0 day
Summary of the method: as §2

Mus musculus [19] = assay: Improvement in CLE-like skin lesions in 450 mJ/cm2 UV-irradiated lupus-prone TREX1-/- mouse model assessed as reduction in CCL7 gene expression in lesional skin at 1 % administered topically for 7 days relative to control; format: functional, organism-based; conditions: time 7.0 day
Summary of the method: as §1

Mus musculus [20] = assay: Improvement in CLE-like skin lesions in 450 mJ/cm2 UV-irradiated lupus-prone TREX1-/- mouse model assessed as reduction in induration at 1 % administered topically for 7 days measured on day 4 and 7 post-dose; format: functional, organism-based; conditions: time 7.0 day
Summary of the method: as §2

Mus musculus [21] = assay: Improvement in CLE-like skin lesions in 450 mJ/cm2 UV-irradiated lupus-prone TREX1-/- mouse model assessed as reduction in CCL2 gene expression in lesional skin at 1 % administered topically for 7 days relative to control; format: functional, organism-based; conditions: time 7.0 day
Summary of the method: as §1

[22] = biological target: Tyrosine-protein kinase JAK1 (Homo sapiens) (UniProt P23458); assay: Inhibition of JAK1 in endogenous nucleic acid-stimulated NHEK cells assessed as decrease in Caspase 10 gene expression at 1 uM relative to control; format: cell-based
Summary of the method: as §3
Target sequence in this assay (P23458 whole entry): as the sequence (P23458 whole entry, looked up) above

[23] = biological target: Tyrosine-protein kinase JAK1 (Homo sapiens) (UniProt P23458); assay: Inhibition of JAK1 in endogenous nucleic acid-stimulated NHEK cells assessed as decrease in CXCL11 gene expression at 1 uM relative to control; format: cell-based
Summary of the method: as §3
Target sequence in this assay (P23458 whole entry): as the sequence (P23458 whole entry, looked up) above

[24] = biological target: Tyrosine-protein kinase JAK1 (Homo sapiens) (UniProt P23458); assay: Inhibition of JAK1 in endogenous nucleic acid-stimulated NHEK cells assessed as decrease in TREX1 gene expression at 1 uM relative to control; format: cell-based
Summary of the method: as §3

Mus musculus [25] = assay: Improvement in CLE-like skin lesions in 450 mJ/cm2 UV-irradiated lupus-prone TREX1-/- mouse model assessed as reduction in CCL9 gene expression in lesional skin at 1 % administered topically for 7 days relative to control; format: functional, organism-based; conditions: time 7.0 day
Summary of the method: as §1

Mus musculus [26] = assay: Improvement in CLE-like skin lesions in 450 mJ/cm2 UV-irradiated lupus-prone TREX1-/- mouse model assessed as improvement in epidermal thickness at 1 % administered topically for 7 days by H and E staining based histological analysis; format: functional, organism-based; conditions: time 7.0 day

CN(C)C(=O)/C(C#N)=C/c1ccc(-c2nc3cnc4[nH]ccc4c3n2C2CCCCC2)o1
inhibition (INH) [1]: Not Active

N#CCC1(n2cc(-c3ncnc4[nH]ccc34)cn2)CN(C2CCN(C(=O)c3ccnc(C(F)(F)F)c3F)CC2)C1 [ITACITINIB]
Activity (Mus musculus [2]): Active
Activity (Mus musculus [3]): Active
Activity (Mus musculus [4]): Active
Activity (Mus musculus [5]): Active
Activity (Mus musculus [6]): Active
Activity (Mus musculus [7]): Active
inhibition (INH) [8]: Active
Activity (Mus musculus [9]): Active
fold change (FC) [10]: > 2
fold change (FC) [11]: > 2
Activity (Mus musculus [12]): Active
fold change (FC) [13]: > 2
fold change (FC) [14]: > 2
Activity (Mus musculus [15]): Active
Activity (Mus musculus [16]): Active
Activity (Mus musculus [17]): Active
Activity (Mus musculus [18]): Active
Activity (Mus musculus [19]): Active
Activity (Mus musculus [20]): Active
Activity (Mus musculus [21]): Active
fold change (FC) [22]: > 2
fold change (FC) [23]: > 2
fold change (FC) [24]: > 2
Activity (Mus musculus [25]): Active
Activity (Mus musculus [26]): Active

— ChEMBL document CHEMBL5712914, “Selective Janus Kinase 1 Inhibition Is a Promising Therapeutic Approach for Lupus Erythematosus Skin Lesions” (Front Immunol, 2020)
